# Measured values from different studies.
# Protocols differ between the studies behind these lines.
# Target: Serine/threonine-protein kinase NLK (NLK, Homo sapiens, UniProt Q9UBE8)
# Residues used in one study (Q9UBE8 1-527): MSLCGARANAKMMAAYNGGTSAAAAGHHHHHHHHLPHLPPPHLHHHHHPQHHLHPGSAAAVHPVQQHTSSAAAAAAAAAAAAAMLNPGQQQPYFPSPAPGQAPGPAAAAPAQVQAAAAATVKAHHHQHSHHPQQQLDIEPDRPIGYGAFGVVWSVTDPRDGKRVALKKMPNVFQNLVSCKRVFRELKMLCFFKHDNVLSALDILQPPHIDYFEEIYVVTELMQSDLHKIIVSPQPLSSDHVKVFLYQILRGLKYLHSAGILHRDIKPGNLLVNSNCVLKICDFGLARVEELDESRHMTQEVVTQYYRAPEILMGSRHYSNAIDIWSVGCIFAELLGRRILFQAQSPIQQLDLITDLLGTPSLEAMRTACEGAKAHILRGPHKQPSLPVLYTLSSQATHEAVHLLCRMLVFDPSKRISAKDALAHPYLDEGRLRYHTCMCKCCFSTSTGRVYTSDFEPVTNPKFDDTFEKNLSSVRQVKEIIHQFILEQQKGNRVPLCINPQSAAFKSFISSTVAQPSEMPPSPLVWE
SMILES,observed,method,concentration,remaining binding
O=C(NCCCN1CCOCC1)c1ccc(Nc2ncc(Cl)c(-c3ccc(Cl)s3)n2)cc1,binding,competition with immobilised ligand,1 µM,100%
O=C(NCc1ncc(C(F)(F)F)cc1Cl)c1ccc2c(c1)C1(CCS(=O)(=O)CC1)[C@@H](C1CC1)N2S(=O)(=O)c1ccc(F)cc1,cell-free assay,competition with immobilised ligand,1 µM,89%
COc1ccnn2ncc(-c3ccnc(N(C)C)n3)c12,binding,,1 µM,87%
O=C1CCc2cc(Nc3cc(OC4CCOCC4)c([N+](=O)[O-])cc3Cl)ccc2N1,cell-free assay,competition with immobilised ligand,1 µM,100%
O=C(c1ccc(Nc2nccc(-c3cc4ccccc4s3)n2)cc1)N1CCC(N2CCCC2)CC1,binding,competition with immobilised ligand,1 µM,93%
C=CC(=O)N1CCC(C(=O)NCC(=O)N2CCN(c3nc(-c4cnc(N)nc4C(F)F)nc(N4CCOCC4)n3)CC2)CC1,binding,competition with immobilised ligand,1 µM,94%
FC(F)(F)Oc1cccc(-c2cnc3ccc(-c4ccncc4)nn23)c1,cell-free assay,competition with immobilised ligand,5 µM,85%
CN(C)c1nccc(-c2cnc3ncccn23)n1,binding,,1 µM,74%
COc1cnc(Nc2cccc(S(N)(=O)=O)c2)nc1N1CCN(c2ccccc2)C(=O)C1,binding,competition with immobilised ligand,1 µM,100%
Cc1cnn2ncc(-c3ccnc(N(C)C)n3)c2c1,binding,,1 µM,100%
O=C(c1ccc(Nc2ncc(Cl)c(-c3cc4ccccc4s3)n2)cc1)N1CCC(N2CCCC2)CC1,binding,competition with immobilised ligand,1 µM,72%
C[C@H]1CCN(c2nccc(-c3cnn4ncccc34)n2)C1,binding,,1 µM,100%
CN(C)c1ncnc(-c2ccc3nc(Nc4cc(CN5CCN(C(=O)CC(F)(F)F)CC5)ccn4)[nH]c3c2)c1Cl,cell-free assay,competition with immobilised ligand,1 µM,88%
N[C@@H]1CCN(c2nccc(-c3cnn4ncccc34)n2)C1,binding,,1 µM,100%
C[C@@H]1CN(c2cc(-c3nn(C)c4ccc(OC5(C)CC5)cc34)ncn2)C[C@H](C)O1,cell-free assay,competition with immobilised ligand,1 µM,96%
CN(C)c1ncc(F)c(-c2cnn3ncccc23)n1,binding,,1 µM,74%
C[C@H](c1cccc(C#N)c1)n1cc(Cl)cc(C(N)=O)c1=N,cell-free assay,competition with immobilised ligand,1 µM,44%
CCN1CCN(Cc2ccc(C(=O)Nc3ccc(C)c(Oc4ccc5c(c4)CC(=O)N5)c3)cc2C(F)(F)F)CC1,binding,competition with immobilised ligand,1 µM,79%
O=C(O)[C@@H]1[C@@H](Cn2nnc3ccccc3c2=O)CC[C@H]1C(=O)c1ccc(OCCC2CCOCC2)cc1,cell-free assay,competition with immobilised ligand,1 µM,86%
O=C(NCC1CCOCC1)c1n[nH]cc1NC(=O)c1c(F)cccc1F,binding,competition with immobilised ligand,1 µM,85%
CNC(=O)c1ccc(Nc2ncc(C(F)(F)F)c(NCc3nccnc3N(C)S(C)(=O)=O)n2)cc1,cell-free assay,competition with immobilised ligand,0.1 µM,100%
CNC(=O)[C@@H]1CC[C@@H](n2c(-c3ccc4cnccc4c3)nc3ccc(C(=O)NCc4cccc(C(N)=O)c4)cc32)C1,binding,competition with immobilised ligand,1 µM,100%
